Screens (PubChem)
VLA-4 inh: inhibition in human VLA-4 binding assay, primary screen, VLA-4 allosteric modulator project, MLPCN library, flow cytometry, VLA-4 expressing cells | Integrin alpha-4 (Homo sapiens), P13612 | ligand binding flow cytometry | inhibition, % (about 7 µM as worked out from the volumes in the protocol) | 0.2% of 330,000 active | AID 2557, 2010; in the data active = inhibition above about 50%
FGF22 binding: binders of human FGF22 protein, primary screen, FGF22 synaptogenesis inhibitor project, biophysical, thermal shift, single point; Fibroblast growth factor 22 (Homo sapiens), Q9HCT0; activity (Tm shift, normalised), % at 9.99 µM; recombinant FGF22 thermal shift, SYPRO orange fluorescence; percent of sucrose octasulfate shift, DMSO zero; 1.5% of 340,000 active; AID 651658, 2012;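 active = mean Tm shift, scaled 0 neutral to 100 positive control, at about 1.3% or above, every replicate too, limit read from the data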
Granule exo inh: LAMP-1 surface exposure blockers, TALL-104 cells – cell-based, flow cytometry, MLPCN library, primary screen. 0.66% of 360,000 active. AID 651702, 2012. TALL-104 LAMP-1 surface exposure; cells stimulated with thapsigargin and PMA. inhibition, % at 10 µM;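 active = inhibition above about 55%, limit read from the data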
MT1-MMP act inh: blockers of MT1-MMP proenzyme processing, primary screen, HT1080 RFP-PRO-GFP cells, GFP/RFP fluorescence. Matrix metalloproteinase-14 (Homo sapiens), P50281. GFP/RFP ratio fluorescence, overnight; percent of plate control window, DMSO zero. GFP/RFP ratio change, % at 20 µM. 0.061% of 360,000 active. AID 651647, 2012;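 active = GFP/RFP ratio change of at least 30% with cell ATP level not reduced by more than half and red fluorescence within 50% of control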
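Test system: HT1080 cells expressing an RFP-PRO-GFP fluorescent reporter construct / Compound dosing: single-point 20 µM compound, 1% DMSO / Schedule: cells overnight before dosing, compound overnight, 37 °C, 5% CO2 / Evaluation: GFP/RFP fluorescence ratio / Control set: DMSO and RFP-L50D-GFP cell wells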
ABCB6 inh MLPCN: ABCB6 transporter inhibitors, primary screen, K562-ABCB6 cells, flow cytometry, MLPCN library. AID 602162, 2011. 0.19% of 360,000 active. ATP-binding cassette sub-family B member 6 (Homo sapiens), Q9NP58. K562-ABCB6 porphyrin accumulation, 1 h; active compounds read low. fluorescence ratio to DMSO, % at 10 µM;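 active = fluorescence ratio to DMSO below 75%, the collection mean minus 3 SD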;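 note: signal is porphyrin accumulated inside mitochondria; 100% equals median channel fluorescence of DMSO control wells; lower ratio means ABCB6 inhibition with less porphyrin fluorescence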
Target sequence (Q9NP58 whole entry, looked up): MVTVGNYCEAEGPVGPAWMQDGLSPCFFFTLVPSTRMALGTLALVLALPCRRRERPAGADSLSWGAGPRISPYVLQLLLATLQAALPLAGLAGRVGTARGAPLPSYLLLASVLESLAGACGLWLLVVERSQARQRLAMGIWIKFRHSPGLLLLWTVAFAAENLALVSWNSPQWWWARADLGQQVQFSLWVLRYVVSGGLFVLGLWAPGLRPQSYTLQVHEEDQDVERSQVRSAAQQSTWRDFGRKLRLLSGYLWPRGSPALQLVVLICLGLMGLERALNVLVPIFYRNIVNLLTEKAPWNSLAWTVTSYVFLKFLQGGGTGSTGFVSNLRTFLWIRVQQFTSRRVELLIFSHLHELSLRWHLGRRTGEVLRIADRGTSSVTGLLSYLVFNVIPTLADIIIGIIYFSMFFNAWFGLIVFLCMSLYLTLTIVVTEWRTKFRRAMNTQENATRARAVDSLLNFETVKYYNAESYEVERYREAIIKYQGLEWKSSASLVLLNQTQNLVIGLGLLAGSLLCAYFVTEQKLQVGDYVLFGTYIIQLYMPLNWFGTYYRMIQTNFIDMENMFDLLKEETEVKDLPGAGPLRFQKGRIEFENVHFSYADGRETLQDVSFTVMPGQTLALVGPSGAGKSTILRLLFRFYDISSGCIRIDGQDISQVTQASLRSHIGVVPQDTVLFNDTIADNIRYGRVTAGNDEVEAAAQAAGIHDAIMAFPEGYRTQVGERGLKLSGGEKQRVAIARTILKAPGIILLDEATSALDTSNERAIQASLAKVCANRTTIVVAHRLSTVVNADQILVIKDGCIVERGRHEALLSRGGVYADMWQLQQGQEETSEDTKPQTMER
DAGLB inhibitor: DAGLB lipase inhibitors, primary screen, biochemical, fluorescence, HTS | Diacylglycerol lipase-beta (Homo sapiens), Q8NCG7 | HEK293T DAGLB membrane lysate, EnzChek fluorogenic substrate | inhibition, % at 5.17 µM | 0.059% of 340,000 active | AID 504411, 2011; in the data active = inhibition above about 34%;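 note: 0% = enzyme with vehicle and 100% = wells lacking enzyme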
VLA-4 allo CP: retest of VLA-4 allosteric modulators, confirmation, cell-based, cherry-picked plates, U937, HUTS-21 LIBS antibody; shares compounds with VLA-4 inh; U937 cells, HUTS-21 LIBS mAb binding, flow cytometry; LDV ligand present at threefold Kd; inhibition, % at 6.7 µM; 2% of 1,300 active; in the data active = inhibition above about 40%;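 note: 0% = ligand without compound and 100% = no ligand background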
The depositor's hits bear a star; x = no result shown. Compounds with a hit are over-represented: about 2% of the library has one in this group of screens.

SMILES	VLA-4 inh	FGF22 binding	Granule exo inh	MT1-MMP act inh	ABCB6 inh MLPCN	DAGLB inhibitor	VLA-4 allo CP
O=C(Nc1ccccc1C(=O)O)c1cccc(NC(=O)c2ccco2)c1	-10	x	-7	1	101	1	x
COc1ccc2[nH]c(=O)c(-c3noc(-c4ccccc4)n3)cc2c1	96*	x	-1	-2	102	-3	-1
CC(C)NC(=O)N(C)C[C@H]1OCCCC[C@H](C)Oc2ccc(NC(=O)Cc3ccccc3)cc2C(=O)N([C@@H](C)CO)C[C@@H]1C	x	0	x	x	x	x	x
COC(=O)C(C)Oc1ccc(Oc2nc(Cl)ccc2Cl)cc1 (stereo not given)	52*	0	0	1	97	-6	-8
COC(=O)COc1ccc(NC(=O)C(c2ccccc2)c2ccccc2)cc1	50*	0	47	0	102	-1	14
CCC(C)NC(=O)CC(NS(=O)(=O)c1ccc(Cl)cc1)c1ccco1 (stereo not given)	108*	x	-2	-1	97	-4	8
Cc1cc(C)c(S(=O)(=O)c2ccc(F)cc2C)c(Cl)n1	44	0	-1	1	100	-1	-14
Cc1ccc(NC(=O)C2C3CC4OC(=O)C2C4C3)cc1Cl (stereo not given)	56*	x	-15	0	192	-4	-6
O=C(O)CC(C(=O)O)N1C(=O)/C(=C/c2ccc(-c3nc4ccccc4s3)o2)SC1=S (stereo not given)	-6	x	3	-13	111	4	x
COc1ccc(C)cc1S(=O)(=O)Nc1cccc(C)c1	-3	0	0	-8	96	-1	3
CCOC(=O)N(C)C[C@@H]1OCc2ccccc2-c2c(n(C)c3ccccc23)C(=O)N([C@H](C)CO)C[C@@H]1C	x	0	x	x	x	x	x
O=C(N[C@H]1CC[C@@H](CCNC(=O)c2ccccc2F)O[C@@H]1CO)c1cnccn1	x	-1	x	x	x	x	x
O=C(C[C@H]1CC[C@H]2[C@@H](COC[C@@H](O)CN2Cc2ccccc2)O1)N1CCOCC1	x	0	x	x	x	x	x
CSc1cccc(N2C(=O)C3CCCN3C2=S)c1 (stereo not given)	47	0	-5	-2	103	1	-13
O=C(Nc1cc(Br)c(O)c(Br)c1)c1cccc(NC(=O)c2ccco2)c1	4	0	1	5	90	5	x
COc1cccc(NS(=O)(=O)c2cc(C)ccc2OC)c1	13	x	-4	0	100	-1	x
CCc1nn2c(N3CCOCC3)cc(C)nc2c1-c1ccccc1	45	0	-15	0	99	-1	13
Nc1cc(-c2ccc(Br)cc2)nn1S(=O)(=O)c1cccc2nsnc12	50*	0	27	-2	100	2	0
Clc1ccc2nc(-c3ccco3)c(Cc3ccccc3)n2c1	x	0	46	-6	98	x	x
CC1CCN(c2nc3ccc(C(=O)NCCCN4CCCCC4C)cc3s2)CC1 (stereo not given)	1	0	-2	5	104	6	3
Cc1cccc(C(=O)OCC(=O)N2CCCCCC2)c1C	-2	0	30	0	107	1	0
CCOC(=O)[C@]12CCC=C1N(Cc1ccccc1)C(=O)[C@H](CC(=O)NCc1cccs1)C2	x	0	-1	0	93	x	x
COc1cc(NC(=O)c2cc(S(=O)(=O)N3CCCCC3)ccc2N2CCOCC2)cc(OC)c1	0	-1	-2	-3	96	-4	3
CCOC(=O)N1CCC2(CC1)CC(=O)c1cc(O)ccc1O2	109*	x	2	2	98	3	10
COCCNc1nnc(SCC(=O)NC(=O)c2ccccc2OC)s1	-2	0	0	2	93	-1	x
SMILES	VLA-4 inh	FGF22 binding	Granule exo inh	MT1-MMP act inh	ABCB6 inh MLPCN	DAGLB inhibitor	VLA-4 allo CP
COCC#Cc1ccc2c(c1)O[C@H](CN(C)C(=O)C1CC1)[C@H](C)CN([C@@H](C)CO)S2(=O)=O	x	0	x	x	x	x	x
CN(CC(=O)Nc1ccc(F)cc1)C(=O)COC(=O)c1ccccc1	50*	0	-4	-3	96	-4	0
O=C(N/N=C/c1ccc(Cl)c([N+](=O)[O-])c1)c1cc(-c2ccccc2)nc2ccccc12	56*	0	4	-20	95	-2	5
COc1ccc(C2C3=C(CC(C)(C)CC3=O)Oc3ncn(CCCn4ccnc4)c(=N)c32)cc1 (stereo not given)	90*	x	4	1	107	-2	8
Cc1ccc(NC(=O)COc2ncnc3c(Cl)cc(Cl)cc23)cc1[N+](=O)[O-]	40	x	-7	2	99	-1	-22
Cc1cccc(NC(=O)CSc2nc3ccccc3c3nc(CCc4c(C)n[nH]c4C)nn23)c1	-13	x	-8	7	95	2	x
CCC(=O)N1CC2(C1)[C@H](c1ccccc1)[C@@H](CO)N2Cc1cccc(Cl)c1	x	0	x	x	x	x	x
COc1ccc(NC(=O)Nc2ccc3c(c2)C(=O)N([C@H](C)CO)C[C@H](C)[C@@H](CN(C)C(=O)NC2CCCCC2)O3)cc1	50*	0	0	5	104	4	6
CN(C)CC(=O)N1[C@@H]2c3ccc(-c4ccccc4)c(=O)n3C[C@H]1[C@H](CO)[C@H]2C(=O)N1CCOCC1	x	0	x	x	x	x	x
COc1ccc(NC(=O)N(C)C[C@@H]2Oc3cc(-c4ccc(C)cc4)ccc3S(=O)(=O)N([C@@H](C)CO)C[C@H]2C)cc1	x	0	x	x	x	x	x
Cc1ccc(NC(=O)c2[nH]cnc2C(=O)NN)cc1	20	0	-2	-4	98	-4	x
Cc1c(NC(=O)C2CCCN2S(=O)(=O)c2ccccc2)c(=O)n(-c2ccccc2)n1C (stereo not given)	5	x	-2	0	93	0	3
COc1ccc(CN(C)C[C@@H]2Oc3ccc(NS(=O)(=O)c4ccc(F)cc4)cc3C(=O)N([C@H](C)CO)C[C@@H]2C)cc1	x	0	x	x	x	x	x
COc1ccccc1C#Cc1cnc2c(c1)C(=O)N([C@H](C)CO)C[C@@H](C)[C@@H](CN(C)C(C)=O)O2	x	0	x	x	x	x	x
C[C@H]1CN([C@@H](C)CO)C(=O)Cc2cc(NC(=O)Cc3ccccc3)ccc2O[C@@H]1CN(C)Cc1ccc(C(=O)Nc2ccccc2N)cc1	x	0	x	x	x	x	x
